Experiments:
[1] = target: T1, Amine oxidase [flavin-containing] B (Homo sapiens, UniProt P27338); test: Inhibition of recombinant human MAO-B assessed as inhibition of kynuramine conversion to fluorescent metabolite 4-hydroxyquinoline after 20 mins by fluorescence spectrophotometry
T1 sequence (P27338 whole entry): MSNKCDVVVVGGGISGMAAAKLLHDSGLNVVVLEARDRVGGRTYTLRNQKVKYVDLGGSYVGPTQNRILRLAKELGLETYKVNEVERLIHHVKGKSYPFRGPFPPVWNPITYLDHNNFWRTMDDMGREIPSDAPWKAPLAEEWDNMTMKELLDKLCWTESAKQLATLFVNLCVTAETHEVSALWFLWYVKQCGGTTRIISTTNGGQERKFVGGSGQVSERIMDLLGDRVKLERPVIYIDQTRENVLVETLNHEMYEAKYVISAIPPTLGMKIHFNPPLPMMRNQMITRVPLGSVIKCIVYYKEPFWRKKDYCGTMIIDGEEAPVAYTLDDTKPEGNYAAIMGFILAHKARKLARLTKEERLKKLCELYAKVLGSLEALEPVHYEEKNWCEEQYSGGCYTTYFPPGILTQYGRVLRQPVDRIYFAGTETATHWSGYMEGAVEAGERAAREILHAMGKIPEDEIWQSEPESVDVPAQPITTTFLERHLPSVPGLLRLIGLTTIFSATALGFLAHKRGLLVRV
Method in brief: (§1)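 IC50 values were read from sigmoidal concentration–inhibition curves of enzyme activity plotted against log inhibitor concentration.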

Homo sapiens = organism: Homo sapiens; test: Selectivity index, ratio of IC50 for recombinant human MAO-A to IC50 for recombinant human MAO-B
Method in brief: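 The index was calculated as IC50(MAO-A)/IC50(MAO-B), giving selectivity for the MAO-B isoform.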

[2] = target: T2, Amine oxidase [flavin-containing] A (Homo sapiens, UniProt P21397); test: Inhibition of recombinant human MAO-A assessed as inhibition of kynuramine conversion to fluorescent metabolite 4-hydroxyquinoline after 20 mins by fluorescence spectrophotometry; method in brief: as §1
T2 sequence (P21397 whole entry): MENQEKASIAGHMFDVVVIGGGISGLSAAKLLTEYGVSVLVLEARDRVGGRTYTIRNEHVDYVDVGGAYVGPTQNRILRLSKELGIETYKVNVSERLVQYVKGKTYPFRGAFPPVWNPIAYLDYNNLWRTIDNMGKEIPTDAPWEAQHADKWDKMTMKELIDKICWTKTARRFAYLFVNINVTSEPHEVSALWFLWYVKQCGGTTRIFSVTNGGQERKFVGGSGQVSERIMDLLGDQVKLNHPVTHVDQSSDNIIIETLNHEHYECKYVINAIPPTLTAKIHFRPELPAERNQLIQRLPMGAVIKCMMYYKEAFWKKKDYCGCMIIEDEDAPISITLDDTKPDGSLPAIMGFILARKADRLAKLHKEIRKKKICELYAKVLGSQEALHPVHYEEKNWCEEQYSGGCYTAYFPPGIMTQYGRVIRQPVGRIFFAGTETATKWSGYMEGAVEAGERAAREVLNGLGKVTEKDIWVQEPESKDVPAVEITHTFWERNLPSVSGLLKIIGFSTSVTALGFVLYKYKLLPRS

[3] = target: T1, Amine oxidase [flavin-containing] B; test: Reversible inhibition of recombinant human MAO-B using kynuramine as substrate assessed as residual activity at 100 times IC50 preincubated for 30 mins followed by 100 fold dilution measured after 20 mins by fluorescence spectrophotometry relative to control
[4] = target: T2, Amine oxidase [flavin-containing] A; test: Inhibition of recombinant human MAO-A assessed as inhibition of kynuramine conversion to fluorescent metabolite 4-hydroxyquinoline at 100 uM after 20 mins by fluorescence spectrophotometry
[5] = target: T1, Amine oxidase [flavin-containing] B; test: Inhibition of recombinant human MAO-B assessed as inhibition of kynuramine conversion to fluorescent metabolite 4-hydroxyquinoline at 100 uM after 20 mins by fluorescence spectrophotometry

| SMILES | IC50 [1] [µM] | Ratio IC50 (Homo sapiens) | IC50 [2] [µM] | Activity [3] [%] | inhibition (INH) [4] | inhibition (INH) [5] |
| --- | --- | --- | --- | --- | --- | --- |
| O=C1CCc2ccc(OCc3ccccc3)cc2N1 | 0.038 | 2380 | 90.4 |  |  |  |
| O=C1CCc2ccc(OCCCc3ccccc3)cc2N1 | 0.13 | 173 | 22.5 |  |  |  |
| O=C1CCc2cc(OCc3ccccc3)ccc2N1 | 4.01 | 6 | 25.3 |  |  |  |
| O=C1CCc2cc(O)ccc2N1 | 201 | 0.8 | 161 |  |  |  |
| O=C1CCc2ccc(OCc3cccc(Cl)c3)cc2N1 |  |  |  |  | Not Active |  |
| O=C1CCc2cc(OCc3cccc(Cl)c3)ccc2N1 | 0.62 | 82 | 50.6 |  |  |  |
| O=C1CCc2ccc(OCCc3ccccc3)cc2N1 | 0.191 | 281 | 53.7 |  |  |  |
| O=C1CCc2ccc(O)cc2N1 |  |  | 183 |  |  | Not Active |

Results, then the compound that gave them:

| IC50 [1] [µM] | Ratio IC50 (Homo sapiens) | IC50 [2] [µM] | Activity [3] [%] | inhibition (INH) [4] | inhibition (INH) [5] | SMILES |
| --- | --- | --- | --- | --- | --- | --- |
| 0.086 | 144 | 12.4 |  |  |  | O=C1CCc2cc(OCc3cccc(Br)c3)ccc2N1 |
| 2.33 | 10 | 22.5 |  |  |  | O=C1CCc2cc(OCCc3ccccc3)ccc2N1 |
|  |  | 7.98 | 36 |  |  | O=C1CCc2ccc(OCc3cccc(Br)c3)cc2N1 |
| 0.284 | 69 | 19.7 |  |  |  | O=C1CCc2cc(OCCCc3ccccc3)ccc2N1 |
